# Data: PubChem BioAssay AID504338 (NMMLSC, 2011)
# Where “and” joins values, the source holds several entries; their conditions need not be identical. Identical values can stand only once. Unmarked numbers belong to inactive results. Calls of active or inactive are those of the source.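 Rule for the calls: active = GFP response vs DMSO above 150% with enough events counted; inconclusive = fewer than 70 events counted for a yeast strain; inactive = the rest.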
# Assay: yeast TOR reporter LAP4-GFP retest – cell-based, third cherry pick, flow cytometry, confirmation (AID 504338);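 note: ratio to plate DMSO wells so 100% equals DMSO level rather than 0%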
# Details: S. cerevisiae LAP4-GFP strain, 3 h, at 10 µM, hits give high values
# How it was run: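 material = yeast LAP4-GFP strain | medium = synthetic complete growth medium for yeast | doses = 10 µM, one concentration | schedule = compound exposure for 3 h at 30 °C | signal = flow cytometric GFP fluorescence | read-out basis = percent of mean DMSO-control median fluorescence | control set = rapamycin 400 ng/mL as positive control, DMSO wells as reference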
row,Structure (SMILES),GFP response vs DMSO
1,O=C(Nc1nc(-c2ccccn2)cs1)c1ccccc1-n1cnnn1,94.4%
2,COc1ccc(Nc2nc(NN)nc(C)c2[N+](=O)[O-])cc1,100%
3,CC(=O)Nc1ccc(-c2nc3cc(Cl)ccc3o2)cc1,104%
4,CN1CCN(C(=O)c2cc(COc3ccc(F)cc3Cl)on2)CC1c1ccccc1 (configuration not stated),103%
5,CCc1sc(C(=O)Nc2nc(-c3ccccn3)cs2)cc1C,189% (active)
6,O=C(O)c1ccccc1-c1ccccc1C(=O)Nc1ccc(-c2nc3cc(Cl)ccc3o2)cc1,104%
7,C/C(=N\NC(=O)c1cccc2ccccc12)c1cccnc1,104%
8,COc1ccc(-c2cc(C(F)(F)F)nc(S(C)(=O)=O)n2)cc1OC,107% and 110%
9,CNc1nc(N)c([N+](=O)[O-])c(Nc2ccccc2OC)n1,111%
10,Nn1cnc2c(c1=O)C1(CCCCC1)Cc1ccccc1-2,97.2%
11,COc1ccc(OC)c2c(=O)cc(C(=O)O)[nH]c12,104%
12,COc1ccccc1Nc1nc(NCC(C)C)nc(N)c1[N+](=O)[O-],104%
13,C/C(=C\C(=O)c1ccc(Cl)cc1)Nc1ccc(Br)cc1,101%
14,CCCC(=O)Nn1cnc2c(c1=O)C1(CCCCC1)Cc1ccccc1-2,103%
15,CC(C)Nc1ncnc2ccc(Br)cc12,106%
16,COc1ccc(OC)c(N/C(C)=C/C(=O)c2ccccc2)c1,103%
17,COc1ccc(NC(=O)ON=C2c3ccccc3-c3ccccc32)cc1,104%
